An excerpt weighted towards active compounds, which were near 2.3% of everything screened.
DNMT1 block – blocks human DNA methyltransferase DNMT1; 0.83% of 360,000 active; inhibition (reported as % activation of signal), % at 10 µM; P26358; DNMT1 molecular beacon, Hinp1I cleavage, fluorescence; in the data active = inhibition above about 50%
Scp1 inh – Scp-1 (human) phosphatase inhibition | Recombinant Scp1, phosphopeptide, malachite green phosphate absorbance | 0.88% of 340,000 active | AID 493091 | Q9GZU7 | inhibition, % at 20 µM;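 active = inhibition above about 50% at 20 µM, limit read from the data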;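 note: plate controls were DMSO wells with enzyme for no effect and wells lacking enzyme for full effect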
Target sequence (Q9GZU7 76-261 limits assumed): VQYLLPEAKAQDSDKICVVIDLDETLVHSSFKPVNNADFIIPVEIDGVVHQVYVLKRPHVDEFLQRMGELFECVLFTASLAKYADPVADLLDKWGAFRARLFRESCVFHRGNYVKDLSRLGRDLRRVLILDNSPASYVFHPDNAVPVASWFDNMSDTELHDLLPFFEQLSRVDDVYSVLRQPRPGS
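Material – SCP-1 phosphatase catalytic domain, residues 76-261 · Buffer or medium – Acidic Tris acetate buffer with magnesium and detergent · Also added – Phospho 17-mer peptide substrate · Compound – single 20 µM dose, 1% DMSO · Times – 45 min room-temperature reaction, 5 min colour, 30 min stabiliser · Technique – Phosphate-binding colour reagent, absorbance read at 630 nm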
STEP inh – STEP (human) phosphatase inhibition; P54829; recombinant STEP, OMFP fluorogenic substrate, fluorescence; inhibition, % at 20 µM; 0.25% of 360,000 active; AID 588621;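 active = inhibition at 20 µM, scaled per plate between control wells, above about 37%, limit read from the data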;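 note: 0% = DMSO with enzyme and substrate and 100% = substrate only without enzyme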
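System: STEP (striatal-enriched tyrosine phosphatase) enzyme, cell-free; medium: Bis-Tris pH 6.0 buffer with DTT, detergent; dosing: 20 µM, 1% DMSO; times: reaction 20 min, ambient temperature; detection: fluorescence, 480/540 nm; read-out basis: normalized % inhibition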
SUMO1 PPI mod – SUMO1-SIM interaction modulation; 0.33% of 360,000 active; inhibition, % at 20 µM; AID 602429; P63165; SUMO1 binding to a labelled peptide, TR-FRET, 1 h; in the data active = inhibition above about 37%
LMPTP inh – LMPTP (human) inhibition. inhibition, % at 20 µM. recombinant LMPTP-A, OMFP fluorogenic substrate, fluorescence intensity. AID 651560. 0.22% of 360,000 active;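 active = compounds that cut the enzyme signal by at least half of the control window in the single-dose screen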;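 note: plate controls were DMSO wells with enzyme plus substrate for no effect and substrate without enzyme for full effect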
Target sequence (P24666 whole entry, looked up): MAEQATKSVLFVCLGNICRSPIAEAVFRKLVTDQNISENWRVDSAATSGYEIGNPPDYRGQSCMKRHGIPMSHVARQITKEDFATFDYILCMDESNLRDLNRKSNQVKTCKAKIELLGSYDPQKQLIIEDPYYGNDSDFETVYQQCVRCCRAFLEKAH
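Assay system: LMPTP-A enzyme. Input: 0.625 nM LMPTP-A final. Probe or stimulus: 400 µM OMFP. Compound dosing: single 20 µM dose. Schedule: 50 min dark incubation at room temperature. Detection: fluorescence intensity of OMFP turnover product. Read-out: percent inhibition versus substrate-only and uninhibited controls. Benchmarks: no-enzyme low control, uninhibited high control.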
Rpn11 block – inhibitors of human proteasome Rpn11; O00487; human 26S proteasome, Ub4-pepOG fluorescence polarization; 20S core pre-blocked with epoxomicin; inhibition, % at 20 µM; 0.59% of 360,000 active;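 active = inhibition at 20 µM, scaled to each plate's controls, above about 33%, limit read from the data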
Target sequence (O00487 whole entry, looked up): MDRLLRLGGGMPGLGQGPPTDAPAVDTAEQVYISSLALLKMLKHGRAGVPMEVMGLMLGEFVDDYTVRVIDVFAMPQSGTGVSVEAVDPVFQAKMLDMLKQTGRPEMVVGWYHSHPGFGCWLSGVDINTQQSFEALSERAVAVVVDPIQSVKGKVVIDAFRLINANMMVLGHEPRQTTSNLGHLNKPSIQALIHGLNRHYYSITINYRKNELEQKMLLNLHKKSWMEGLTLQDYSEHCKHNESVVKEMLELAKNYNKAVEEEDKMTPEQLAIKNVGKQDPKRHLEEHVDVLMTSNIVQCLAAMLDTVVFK
DNMT1 interf DR – beacon fluorescence artifact, dose response counter-screen; 200 tested, under 10 active; IC50, µM; AID 602382; molecular beacon fluorescence, spectral interference counter-screen; shares compounds with DNMT1 block; call rule not given here
DNMT1 inh conf – DNMT1 inhibition confirmation, single concentration | shares compounds with DNMT1 block | DNMT1 molecular beacon HinP1I cleavage, fluorescence | inhibition, % at 10 µM | 8% of 2,300 active;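 active = average inhibition of at least 30% in the single-concentration confirmation test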
DNMT1 interf – counter-screen for DNMT1 inhibitors: spectral interference; shares compounds with DNMT1 block; DNMT1 molecular beacon spectral interference counterscreen, fluorescence 485/520; activation (fluorescence interference), % at 10 µM; 1% of 2,300 active;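 active = activation of at least 30% at 10 µM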;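 note: DNMT1 catalytic domain with a HinP1I cleavage step and a FAM/dabcyl DNA beacon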
Starred values were filed as active, the others as inactive; . = no result given.

SMILES | DNMT1 block | Scp1 inh | STEP inh | SUMO1 PPI mod | LMPTP inh | Rpn11 block | DNMT1 inh conf | DNMT1 interf | others
O=C(Nc1cccc(Oc2ccc(C(=O)O)c(C(=O)O)c2)c1)c1ccc(-c2ccccc2)cc1 | 53* | 20 | 35 | 22 | 8 | 0 | 15 | -1
CCC1CCc2sc(C(=O)NNC(=O)c3ccncc3)cc2C1 (stereo unspecified) | 88* | -4 | -1 | 4 | 0 | 2 | 5 | 6
CN(C)c1ccc(NC(=S)NC23CC4CC(CC(C4)C2)C3)cc1 | -1 | 5 | 5 | 5 | 8 | 6 | . | .
O=C(Nc1ccc(N2CCCC2)cc1)c1cc(Br)ccc1Cl | 50* | -5 | -1 | -27 | 39 | 9 | 1 | 2
COC(=O)c1c(N)[nH]c(C(=O)c2ccccc2)c1-c1ccccc1Br | . | . | . | -1 | 0 | . | . | .
CCCn1c(N)c(NCCN2CCOCC2)c(=O)n(CC(=O)NCc2ccccc2)c1=O | 86* | -8 | 0 | 2 | 0 | 4 | 9 | 7
Cc1cc(C)cc(Nc2nc3c(S(=O)(=O)c4ccccc4)nnn3c3ccccc23)c1 | 54* | -1 | 3 | -4 | -1 | -1 | 3 | -4
COc1ccc(OC)c(S(=O)(=O)Nc2cc(OC)c(Cl)cc2OC)c1 | 69* | -5 | 2 | 3 | 0 | 0 | 4 | 6
Cc1oc2c(c1C(=O)c1ccc(Cl)cc1)C(=O)C(=O)c1ccccc1-2 | 74* | 0 | 10 | 16 | 2 | -3 | 21 | -9 | DNMT1 interf DR=>99
CCC(=O)c1ccc(OCc2cn(CC(=O)c3ccc(O)cc3)nn2)cc1 | 54* | -8 | 2 | 2 | 1 | -3 | 10 | -3
CCOC(=O)c1ccc(NC(=O)Nc2ccc3c(c2)OCCO3)cc1 | -11 | -13 | 1 | 2 | 2 | 5 | . | .
CCOC(=O)c1cc(C(=O)OCC)c(=O)[nH]c1N1CCCCC1 | 0 | -6 | -6 | 1 | 0 | -8 | . | .
CCOc1ccc(NC(=O)c2cccc(-n3cccc3)c2)cc1S(=O)(=O)N1CCOCC1 | 102* | . | 8 | 57* | 22 | -333 | 81* | -3 | DNMT1 interf DR=>99
Cc1cc2cc(C)c3nnc(SCC(=O)Nc4ccc(S(=O)(=O)N5CCCCC5)cc4)n3c2cc1C | 56* | -1 | -2 | 2 | 0 | 2 | 2 | 0
N=C1/C(=C\c2ccc(SCc3ccccc3)o2)C(=O)N=C2SC=NN12 | 5 | -1 | -3 | -7 | 3 | 4 | . | .
CCc1cc2c(=O)c(-c3ccc4c(c3)OCCO4)c(C)oc2cc1OS(C)(=O)=O | -3 | -7 | 4 | -1 | 1 | 15 | . | .
Cc1nc(C(=O)Nc2ccccc2Cl)cc2c1[nH]c1ccccc12 | 50* | 3 | 0 | -1 | -1 | 8 | 1 | 0
CCCCCCc1c(C)c2ccc(OCC(=O)N[C@@H](Cc3ccccc3)C(=O)O)cc2oc1=O | 61* | 37 | -1 | 14 | 2 | 6 | 4 | -3
CCOc1ccc(/C=C/C(=O)c2cc(Br)ccc(=O)c2O)cc1 | 68* | -4 | 5 | 0 | 12 | 16 | 10 | 4
CCc1c(C)c2ccc(OC(C)C(=O)NC(Cc3c[nH]c4ccc(O)cc34)C(=O)O)c(C)c2oc1=O (stereo unspecified) | 3 | 23 | 1 | 13 | 1 | -8 | . | .
CCC(C)(C)NC(=O)C(c1cccc(OC)c1)N(C(=O)CNC(=O)c1cccs1)c1cccnc1 (stereo unspecified) | 1 | -3 | -1 | 1 | -1 | 2 | . | .
COc1cc(OC)cc(C(=O)N/N=C(\C)CC(=O)Nc2ccccn2)c1 | -2 | -7 | 3 | 4 | 1 | 2 | . | .
O=C(O)c1ccc(NS(=O)(=O)c2ccc3c(c2)C2C=CCC2C(c2ccccc2F)N3)cc1 (stereo unspecified) | 62* | -4 | -2 | 35 | 3 | -5 | 29 | 1 | DNMT1 interf DR=>99
CCCCn1c(N)c(N(CC(C)C)C(=O)C2CC(=O)N(c3ccc(CC)cc3)C2)c(=O)[nH]c1=O (stereo unspecified) | 6 | -3 | -2 | 1 | -1 | 2 | . | .
Cc1cc(=O)[nH]c(SCC(=O)N(CCC#N)c2ccccc2)c1C#N | 2 | -1 | 0 | 0 | 0 | 0 | . | .
SMILES | DNMT1 block | Scp1 inh | STEP inh | SUMO1 PPI mod | LMPTP inh | Rpn11 block | DNMT1 inh conf | DNMT1 interf | others
CN1CCN(c2ccc(CNC(=O)c3ccc(-c4ccnn4C)c4ccoc34)cc2)CC1 | 75* | . | -2 | -5 | 6 | -9 | 4 | 3
COC(=O)CN1C(=O)[C@H]2[C@@H](c3ccc(C)o3)N3C(=O)CN(CCO)C(=O)[C@@]3(C)[C@H]2C1=O | 103* | 0 | -2 | 10 | -1 | -8 | 2 | 4
CC1(OC(=O)CCc2ccccc2)C(=O)C=C2C=C3CCCN3C=C2C1=O (stereo unspecified) | 77* | 8 | 7 | 2 | 5 | -46 | 2 | 0
O=C(NC1CCCC1)C(c1ccncc1)N(C(=O)Cc1cccs1)c1ccc(F)cc1 (stereo unspecified) | 1 | -10 | -1 | 10 | 1 | 2 | . | .
C/C(=N\NC(=O)c1cc(-c2cccc([N+](=O)[O-])c2)n[nH]1)c1ccc(F)cc1 | 3 | -9 | 3 | -10 | 7 | 2 | . | .
O=C(COC(=O)c1ccc(O)cc1)Nc1ccc2[nH]c(=O)[nH]c2c1 | 2 | -5 | -1 | 7 | 0 | 6 | . | .
CC12CCC(=O)C=C1CCC1C2C(O)CC2(C)C1CCC2(O)C(=O)COC(=O)COCC(=O)O (stereo unspecified) | 1 | -4 | 1 | 0 | 0 | 0 | . | .
COc1ccccc1OCC(=O)Nc1cc(S(=O)(=O)N2CCOCC2)ccc1N1CCCCC1 | -6 | 3 | 6 | -1 | 3 | 2 | . | .
CC1CCCC(NC(=O)CSc2nnc(C(F)(F)F)n2C)C1C (stereo unspecified) | 1 | -3 | -1 | 0 | -1 | 0 | . | .
CC(=O)NC(=S)Nc1sc2c(c1C(N)=O)CCC(C)C2 (stereo unspecified) | 1 | -3 | 0 | -7 | 1 | 6 | . | .
O=C(COC(=O)c1ccc(S(=O)(=O)NCc2ccco2)cc1)NCc1ccc(F)cc1 | 1 | 4 | -3 | 2 | 1 | -3 | . | .
COc1ccc(NC(=O)CN(C)C(=O)C(C)N2C(=O)c3ccccc3C2=O)cc1 (stereo unspecified) | 0 | -8 | -2 | -1 | 0 | -5 | . | .
COc1ccccc1-c1nnc(SCC(=O)N2CCC(C)CC2)o1 | -1 | -14 | -1 | -1 | -1 | -2 | . | .
Cc1c(N=C2N=C(NC(=O)c3ccc(F)cc3)c3ccccc32)c(=O)n(-c2ccccc2)n1C | 20 | -1 | -3 | -34 | 7 | . | . | .
COc1ccc(N2Cc3cccc(C(=O)NC(C)CCc4ccco4)c3C2=O)cc1 (stereo unspecified) | 77* | 79* | 2 | 5 | 12 | -15 | 3 | 1
Cc1cc(Nc2ccc([N+](=O)[O-])cc2)c2ccccc2n1 | -9 | -7 | -2 | -23 | 46 | 15 | . | .
O=C(CSc1nnnn1-c1ccccc1)NC(=O)NCc1ccco1 | 68* | 42 | -2 | 27 | 30 | -20 | 0 | -1
Cc1csc(N=Cc2ccc([N+](=O)[O-])o2)n1 | 86* | . | 8 | 25 | 43 | -12 | 4 | -5
